Measurements taken from ChEMBL document CHEMBL3853349, “Diversity-Oriented Synthesis as a Strategy for Fragment Evolution against GSK3β” (ACS Med Chem Lett, 2016).
Active and inactive are the calls of the source. The rule behind the calls is not given here.

Assays:
[1] = target: T1, Glycogen synthase kinase-3 beta (Homo sapiens, UniProt P49841); test: Binding affinity to GSK-3 beta (unknown origin) assessed as thermal shift at 1.25 mM by differential scanning fluorimetry
Outline: (§1)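 Differential scanning fluorimetry on GSK3β, reported as thermal stabilization ΔT in °C. Compounds were tested at 2.5 mM by default; the growth-vector analogue set was run at 1.25 mM for ranking.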
Target sequence in this assay (P49841 whole entry, looked up): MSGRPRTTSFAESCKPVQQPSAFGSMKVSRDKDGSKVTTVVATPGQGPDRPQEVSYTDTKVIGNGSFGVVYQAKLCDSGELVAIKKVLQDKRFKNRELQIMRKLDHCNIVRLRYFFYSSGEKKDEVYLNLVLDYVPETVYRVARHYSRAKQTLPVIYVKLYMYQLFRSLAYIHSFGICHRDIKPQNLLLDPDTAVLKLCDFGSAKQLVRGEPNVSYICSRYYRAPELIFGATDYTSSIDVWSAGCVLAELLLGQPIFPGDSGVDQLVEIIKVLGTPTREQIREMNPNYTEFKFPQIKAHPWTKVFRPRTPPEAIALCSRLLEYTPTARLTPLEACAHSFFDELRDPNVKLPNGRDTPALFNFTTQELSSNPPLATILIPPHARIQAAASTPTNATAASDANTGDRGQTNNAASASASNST

[2] = target: T1, Glycogen synthase kinase-3 beta; test: Inhibition of recombinant full-length N-terminal GST tagged human GSK-3 beta expressed in baculovirus infected Sf9 insect cells at 1 mM using GSM as substrate after 5 mins by ADP-Glo luminescence assay
Outline: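 Single-point ADP-Glo biochemical inhibition of GSK3β with compound at 1 mM, used to rank analogues alongside DSF.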
Target sequence in this assay (P49841 whole entry, looked up): as above

[3] = target: T1, Glycogen synthase kinase-3 beta; test: Binding affinity to GSK-3 beta (unknown origin) assessed as assessed as thermal shift at 2.5 mM by differential scanning fluorimetry; outline: as §1
Target sequence in this assay (P49841 whole entry, looked up): as above

Homo sapiens = species: Homo sapiens; test: Selectivity ratio of IC50 for CDK5 (unknown origin) to IC50 for GSK-3 beta (unknown origin)
[4] = target: T1, Glycogen synthase kinase-3 beta; test: Binding affinity to GSK-3 beta (unknown origin) after 30 mins by isothermal titration calorimetry
Target sequence in this assay (P49841 whole entry): as the sequence (P49841 whole entry, looked up) above

[5] = target: T1, Glycogen synthase kinase-3 beta; test: Inhibition of recombinant full-length N-terminal GST tagged human GSK-3 beta expressed in baculovirus infected Sf9 insect cells using GSM as substrate after 5 mins by ADP-Glo luminescence assay
Target sequence in this assay (P49841 whole entry): as the sequence (P49841 whole entry, looked up) above

[6] = target: T1, Glycogen synthase kinase-3 beta; test: Binding affinity to GSK-3 beta (unknown origin) by STD NMR analysis
Target sequence in this assay (P49841 whole entry, looked up): as above

[7] = target: T1, Glycogen synthase kinase-3 beta; test: Binding affinity to GSK-3 beta (unknown origin) by WaterLOGSY NMR analysis
Target sequence in this assay (P49841 whole entry, looked up): as above

SMILES | deltaT [1] [°C] | inhibition [2] [%] | deltaT [3] [°C] | other results
CC(C)[C@H]1Nc2cccnc2NC1=O | 1.6 | 57 | 2.3 | –
C[C@H]1Nc2ccncc2NC1=O | – | 61 | 1.6 | –
C[C@@H]1Nc2ccncc2NC1=O | – | 69 | 1.4 | –
C[C@H]1Nc2ccccc2NC1=O | – | 12 | 0 | –
O=C1Nc2ncccc2N2C[C@H](O)C[C@@H]12 | – | – | 0.8 | –
C[C@H]1Nc2cccnc2NC1=O | 1 | 46 | 1.7 | Kd [4]: 600 µM; Activity [6]: Active; Activity [7]: Active
C[C@@H]1Nc2cccnc2NC1=O | 0 | 19 | 0.5 | –
C[C@@H]1Nc2ccccc2NC1=O | – | 9 | 0 | –
O=C1Nc2ncccc2N[C@H]1Cc1ccccc1 | 0 | 55 | – | –
C[C@@H]1CNc2ncccc2N1 | – | 17 | 0 | –
O=C1Nc2ncccc2N[C@H]1Cc1c[nH]c2ccccc12 | 1.7 | 76 | – | IC50 [5]: 322 µM
C[C@@H]1Nc2cnccc2NC1=O | – | 29 | 0.5 | –
C[C@@H]1Nc2ncccc2NC1=O | – | 63 | 1 | –

Now from value to compound, other results behind:

deltaT [1] [°C] | inhibition [2] [%] | deltaT [3] [°C] | SMILES | other results
– | 19 | 0 | C[C@H]1Nc2cccnc2N(C)C1=O | –
– | 26 | 0.7 | CC1(C)Nc2cccnc2NC1=O | –
4.5 | 94 | – | O=C1Nc2ncccc2N[C@@H]1Cc1c[nH]c2ccccc12 | Ratio IC50 (Homo sapiens): 50; Kd [4]: 9 µM; IC50 [5]: 18 µM
– | 25 | 0.5 | C[C@H]1Nc2cnccc2NC1=O | –
– | – | 0.5 | O=C1Nc2ncccc2N[C@H]1CO | –
2.9 | 88 | – | O=C1Nc2ncccc2N[C@@H]1Cc1ccc(O)cc1 | –
2.1 | 78 | – | O=C1Nc2ncccc2N[C@H]1Cc1ccc(O)cc1 | –
1.6 | 63 | – | O=C1Nc2ncccc2N[C@@H]1Cc1ccccc1 | –
– | 66 | 1.4 | C[C@H]1Nc2ncccc2NC1=O | –
0.5 | 35 | – | Cc1nc2cccnc2[nH]c1=O | –
0 | 25 | – | CC(C)[C@@H]1Nc2cccnc2NC1=O | –
